Results reported in paper PMC3728915 (Chemical science (Royal Society of Chemistry : 2010), 2013).

Assays:
[1] = tested on: U-937, HeLa, H460, 786-O, and MCF-7; test: 72-hour cytotoxicity across five human cell lines; format: cell-based; conditions: MTS and SRB cytotoxicity assays
Outline: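 Cells were treated with test compound for 72 h. U-937 cells were read by MTS reduction. HeLa, H460, 786-O and MCF-7 cells were read by sulforhodamine B staining. IC50 values are given in nM as the mean with standard deviation, n ≥ 3.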

[2] = tested on: U-937 and HeLa human cancer cell lines; test: Anticancer activity screen, cell line not given; format: cell-based
Outline: (§1)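 Human cancer cells were exposed continuously to test compound for 72 h. Viability was read by MTS for U-937 cells and by sulforhodamine B staining for HeLa cells. IC50 values are given in nM as the mean of at least three determinations with standard deviation.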

U-937 cells = test: Annexin V-FITC / propidium iodide apoptosis analysis; format: cell-based, human; conditions: 24 hours, U-937, 100-times the 72-hour IC50 values
[3] = tested on: HeLa (cervical carcinoma); test: 72-hour SRB cytotoxicity assay in HeLa cells; format: cell-based, human; conditions: read-out: IC50 (HeLa), 72-hour exposure
Outline: as §1

[4] = tested on: U-937 (hystiocytic lymphoma); test: 72-hour MTS cytotoxicity assay in U-937 cells; format: cell-based, human; conditions: read-out: IC50 (U-937), 72-hour exposure
Outline: as §1

For `CN1C(=O)[C@@]23C[C@]4([C@]56C[C@@]78SS[C@@](CO)(C(=O)N7[C@H]5Nc5ccccc56)N(C)C8=O)c5ccccc5N[C@@H]4N2C(=O)[C@]1(CO)SS3` [Compound 4, (+)-chaetocin A], the “IC50 / potency range (in words)” value [1] was “subnanomolar”.

In the case of (+)-gliocladin B [Compound 7], the IC50 ([2]; anticancer activity, cell line not specified) is reported as over 10000 nM.

`CN1C(=O)C(=O)N2C(=C[C@]3(c4c[nH]c5ccccc45)c4ccccc4N[C@H]23)C1=O` [Compound 52, (+)-Gliocladin C] was tested, and the “anticancer activity (in words)” value ([2]; 72-hour exposure, U-937 and HeLa) was “complete loss of biological activity”.

(+)-chaetocin C [Compound 5] was tested, and the “induction of apoptotic cell death” value (U-937 cells) was “induce caspase-dependent apoptotic cell death” and the “IC50 / potency range (in words)” value [1] was “subnanomolar”.

For “(+)-12,12'-dideoxyverticillin A [Compound 3]”, the IC50 [3] was 7.2 nM and the IC50 [4] was 15.5 nM.
